Assay results as given in ChEMBL document CHEMBL4699426, “A practical synthesis of amino limonin/deoxylimonin derivatives as effective mitigators against inflammation and nociception” (2020).

Columns and labels:
Mus musculus [1] = assay: Analgesic activity in mouse model of acetic-acid-induced writhing assessed as inhibition of writhing numbers at 70 mg/kg, po pretreated with compound followed by acetic acid challenge and measured after 30 mins relative to control; type: functional; conditions: 0.5 h
How it was run: (§1)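 Acetic acid writhing in mice. Oral dosing (70 mg/kg test compounds or limonin; 200 mg/kg aspirin); vehicle controls got 0.5% CMC-Na. 30 min later 0.6% acetic acid, 10 ml/kg i.p. Each animal held in its own box and observed for 15 min; writhing and stretching counted; result as percent change from vehicle writhing controls.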

Mus musculus [2] = assay: Antiinflammatory activity in mouse model of xylene-induced ear swelling assessed as inhibition of swelling by measuring weight of the ear at 100 mg/kg, ig pretreated for 90 mins followed by xylene challenge and measured after 30 mins relative to control; type: functional; conditions: po, 2 h, time 120 min
How it was run: (§2)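 Xylene ear swelling in mice. Test compounds 100 mg/kg i.g., naproxen 150 mg/kg i.g., all suspended in 0.5% CMC-Na; vehicle group got CMC-Na alone. 90 min after dosing, 25 ul xylene applied to both surfaces of right ear; left ear unstimulated. Killed 30 min later; 8 mm punches from both ears weighed; swelling taken against left ear weight.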

Mus musculus [3] = assay: Antiinflammatory activity in ICR mouse model of carrageenan-induced paw edema assessed as paw edema inhibition rate at 50 mg/kg, po pretreated with compound followed by carrageenan challenge and measured after 3 hrs post-treatment by dial thickness gage; type: functional
How it was run: (§3)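 ICR male mice, 8 per group, randomized, acclimated at least one week, 12 h light/dark, 22 ± 1 °C. Dosed intragastrically at 25, 50 or 100 mg/kg; indomethacin 22 mg/kg i.g. as reference; olive oil as vehicle. 30 min later, 1% fresh carrageenan in saline injected subplantar into right hind paw. Paw thickness read by dial gauge before injection and at 1, 2, 3 and 4 h; percent increase over pre-injection value.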

Mus musculus [4] = assay: Antiinflammatory activity in mouse model of xylene-induced ear swelling assessed as inhibition of swelling by measuring weight of the ear at 100 mg/kg, ig pretreated for 90 mins followed by xylene challenge and measured after 30 mins relative to deoxy-limonin; type: functional; conditions: time 120 min, 2 h; how it was run: as §2
Mus musculus [5] = assay: Antiinflammatory activity in ICR mouse model of carrageenan-induced paw edema assessed as paw edema inhibition rate at 100 mg/kg, po pretreated with compound followed by carrageenan challenge and measured after 1 hr post-treatment by dial thickness gage; type: functional; how it was run: as §3
Mus musculus [6] = assay: Antiinflammatory activity in po dosed ICR mouse model of carrageenan-induced paw edema assessed as paw edema inhibition rate pretreated with compound followed by carrageenan challenge and measured after 4 hrs post-treatment by dial thickness gage; type: functional, organism-based; conditions: dose mg/kg 25-100, time 4.0 hrs; how it was run: as §3
Mus musculus [7] = assay: Antiinflammatory activity in ICR mouse model of carrageenan-induced paw edema assessed as paw edema inhibition rate at 25 mg/kg, po pretreated with compound followed by carrageenan challenge and measured after 2 hrs post-treatment by dial thickness gage; type: functional; how it was run: as §3
Mus musculus [8] = assay: Antiinflammatory activity in ICR mouse model of carrageenan-induced paw edema assessed as paw edema inhibition rate at 25 mg/kg, po pretreated with compound followed by carrageenan challenge and measured after 1 hr post-treatment by dial thickness gage; type: functional; how it was run: as §3
Mus musculus [9] = assay: Antiinflammatory activity in ICR mouse model of carrageenan-induced paw edema assessed as paw edema inhibition rate at 50 mg/kg, po pretreated with compound followed by carrageenan challenge and measured after 2 hrs post-treatment by dial thickness gage; type: functional; how it was run: as §3
Mus musculus [10] = assay: Antiinflammatory activity in ICR mouse model of carrageenan-induced paw edema assessed as paw edema inhibition rate at 25 mg/kg, po pretreated with compound followed by carrageenan challenge and measured after 3 hrs post-treatment by dial thickness gage; type: functional; how it was run: as §3
Mus musculus [11] = assay: Antiinflammatory activity in ICR mouse model of carrageenan-induced paw edema assessed as paw edema inhibition rate at 100 mg/kg, po pretreated with compound followed by carrageenan challenge and measured after 4 hrs post-treatment by dial thickness gage; type: functional; how it was run: as §3
Mus musculus [12] = assay: Antiinflammatory activity in ICR mouse model of carrageenan-induced paw edema assessed as paw edema inhibition rate at 25 mg/kg, po pretreated with compound followed by carrageenan challenge and measured after 4 hrs post-treatment by dial thickness gage; type: functional; conditions: 2 h, dose mg/kg 25-100; how it was run: as §3
Mus musculus [13] = assay: Antiinflammatory activity in ICR mouse model of carrageenan-induced paw edema assessed as paw edema inhibition rate at 100 mg/kg, po pretreated with compound followed by carrageenan challenge and measured after 3 hrs post-treatment by dial thickness gage; type: functional; how it was run: as §3
Mus musculus [14] = assay: Antiinflammatory activity in ICR mouse model of carrageenan-induced paw edema assessed as paw edema inhibition rate at 50 mg/kg, po pretreated with compound followed by carrageenan challenge and measured after 1 hr post-treatment by dial thickness gage; type: functional; how it was run: as §3
Mus musculus [15] = assay: Antiinflammatory activity in ICR mouse model of carrageenan-induced paw edema assessed as paw edema inhibition rate at 100 mg/kg, po pretreated with compound followed by carrageenan challenge and measured after 2 hrs post-treatment by dial thickness gage; type: functional; how it was run: as §3
Mus musculus [16] = assay: Analgesic activity in mouse model of acetic-acid-induced writhing assessed as inhibition of writhing numbers at 200 mg/kg, po pretreated with compound followed by acetic acid challenge and measured after 30 mins relative to control; type: functional; conditions: 0.5 h; how it was run: as §1

With `COc1ccc(CCNCCC2OC(C)(C)[C@@H]3CC(=O)[C@]4(C)[C@H](CC[C@@]5(C)[C@H](c6ccoc6)OC(=O)[C@H]6O[C@]654)C23CO)cc1OC` (stereo partly drawn) the inhibition in vivo at 70 mg/kg (Mus musculus [1]) was 11.2% and the inhibition in vivo at 100 mg/kg (Mus musculus [2]) was 26.7%.
For `COc1cccc(CCNCCC2OC(C)(C)[C@@H]3CC(=O)[C@@]4(C)C5=CC(=O)O[C@@H](c6ccoc6)[C@]5(C)CC[C@@H]4C23CO)c1` (stereo partly drawn), the inhibition in vivo at 50 mg/kg (Mus musculus [3]) was 24.1%, the “fold change (FC)” value (Mus musculus [4]) was 5 and the inhibition in vivo at 100 mg/kg (Mus musculus [5]) was 59.8%. For the same molecule, the inhibition (Mus musculus [6]) was “Dose-dependent effect”, the inhibition in vivo at 25 mg/kg (Mus musculus [7]) was 17.6% and the inhibition in vivo at 70 mg/kg (Mus musculus [1]) was 52.6%. The inhibition in vivo at 25 mg/kg (Mus musculus [8]) was 51.5%, the inhibition in vivo at 50 mg/kg (Mus musculus [9]) was 27.3% and the inhibition in vivo at 25 mg/kg (Mus musculus [10]) was 12%. It also gave an inhibition in vivo at 100 mg/kg (Mus musculus [11]) of 27.5%, an inhibition in vivo at 25 mg/kg (Mus musculus [12]) of 5.43% and an inhibition in vivo at 100 mg/kg (Mus musculus [13]) of 35.3%. It also gave an inhibition in vivo at 100 mg/kg (Mus musculus [2]) of 51.5%, an inhibition in vivo at 50 mg/kg (Mus musculus [14]) of 55.6% and an inhibition in vivo at 100 mg/kg (Mus musculus [15]) of 65.3%.
In the case of `COc1cccc(CCNCCC2OC(C)(C)[C@@H]3CC(=O)[C@]4(C)[C@H](CC[C@@]5(C)[C@H](c6ccoc6)OC(=O)[C@H]6O[C@]654)C23CO)c1` (stereo partly drawn), the inhibition in vivo at 70 mg/kg (Mus musculus [1]) is reported as 58.7% and the inhibition in vivo at 100 mg/kg (Mus musculus [2]) is reported as 17%.
Work on `COc1ccc(CN2CCC3OC(C)(C)[C@@H]4CC(=O)[C@@]5(C)C6=CC(=O)O[C@@H](c7ccoc7)[C@]6(C)CC[C@@H]5C34C2)cc1` (stereo partly drawn) yielded an inhibition in vivo at 70 mg/kg (Mus musculus [1]) of 40% and an inhibition in vivo at 100 mg/kg (Mus musculus [2]) of 32.5%.
In the case of `CC1(C)OC(CCNCc2ccc(F)cc2)C2(CO)[C@H]3CC[C@]4(C)C(=CC(=O)O[C@H]4c4ccoc4)[C@]3(C)C(=O)C[C@@H]12` (stereo partly drawn), the inhibition in vivo at 70 mg/kg (Mus musculus [1]) is reported as 37% and the inhibition in vivo at 100 mg/kg (Mus musculus [2]) is reported as 29.5%.
`CC(=O)Oc1ccccc1C(=O)O` [ASPIRIN] gave an inhibition in vivo at 200 mg/kg (Mus musculus [16]) of 51.5%.
Work on `CC1(C)OC(CCNCCc2ccc(F)cc2)C2(CO)[C@H]3CC[C@@]4(C)[C@H](c5ccoc5)OC(=O)[C@H]5O[C@]54[C@]3(C)C(=O)C[C@@H]12` (stereo partly drawn) yielded an inhibition in vivo at 70 mg/kg (Mus musculus [1]) of 55.8% and an inhibition in vivo at 100 mg/kg (Mus musculus [2]) of 16.1%.
`CC1(C)OC(CCNCc2ccc(F)cc2)C2(CO)[C@H]3CC[C@@]4(C)[C@H](c5ccoc5)OC(=O)[C@H]5O[C@]54[C@]3(C)C(=O)C[C@@H]12` (stereo partly drawn) showed an inhibition in vivo at 70 mg/kg (Mus musculus [1]) of 63.8% and an inhibition in vivo at 100 mg/kg (Mus musculus [2]) of 27.4%.
